As usually defined, the IC50 is the point on the concentration scale where inhibition reaches its midpoint. A low value points to higher potency. One may read the inhibition as how much of the control response was suppressed. A higher inhibition goes with a response far below the control.

The target of experiment [1] is T1, Telomerase reverse transcriptase (Homo sapiens, UniProt O14746). The experiment can be described thus: Inhibition of human telomerase from HEK293 cell extracts by Flash-Plate assay. Format: cell-free. The method in brief: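 Affinity-enriched telomerase extract from HEK293 cells overexpressing telomerase, adjusted to 5 fmol dNTP incorporation min-1 µL-1, in buffer with 50 mM Tris-acetate pH 8.5, 150 mM K acetate, 1 mM MgCl2, 1 mM EGTA. Buffer also held 10 µM dATP, 20 µM dGTP, 120 µM TTP and 500 nM 5'-biotinylated primer. Compounds in DMSO at 0.01-10 µM; 2 h at 37 °C. Elongated primer hybridized to a 33P-labeled complementary probe, captured on streptavidin Flash-Plate; IC50 from radioactivity.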

Experiment [2] deals with DNA-directed RNA polymerase (Enterobacteria phage T3) (UniProt P07659). Description: Inhibition of T3 RNA polymerase up to 2 uM.
In experiment [3] the target is T1, Telomerase reverse transcriptase. The note with it: 1 uM.
Experiment [4] shares this target. The note with it: A-431, 1 uM.

Calls of active or inactive are those of the source. No cut-off for these calls is given here.

T1 sequence (O14746 whole entry): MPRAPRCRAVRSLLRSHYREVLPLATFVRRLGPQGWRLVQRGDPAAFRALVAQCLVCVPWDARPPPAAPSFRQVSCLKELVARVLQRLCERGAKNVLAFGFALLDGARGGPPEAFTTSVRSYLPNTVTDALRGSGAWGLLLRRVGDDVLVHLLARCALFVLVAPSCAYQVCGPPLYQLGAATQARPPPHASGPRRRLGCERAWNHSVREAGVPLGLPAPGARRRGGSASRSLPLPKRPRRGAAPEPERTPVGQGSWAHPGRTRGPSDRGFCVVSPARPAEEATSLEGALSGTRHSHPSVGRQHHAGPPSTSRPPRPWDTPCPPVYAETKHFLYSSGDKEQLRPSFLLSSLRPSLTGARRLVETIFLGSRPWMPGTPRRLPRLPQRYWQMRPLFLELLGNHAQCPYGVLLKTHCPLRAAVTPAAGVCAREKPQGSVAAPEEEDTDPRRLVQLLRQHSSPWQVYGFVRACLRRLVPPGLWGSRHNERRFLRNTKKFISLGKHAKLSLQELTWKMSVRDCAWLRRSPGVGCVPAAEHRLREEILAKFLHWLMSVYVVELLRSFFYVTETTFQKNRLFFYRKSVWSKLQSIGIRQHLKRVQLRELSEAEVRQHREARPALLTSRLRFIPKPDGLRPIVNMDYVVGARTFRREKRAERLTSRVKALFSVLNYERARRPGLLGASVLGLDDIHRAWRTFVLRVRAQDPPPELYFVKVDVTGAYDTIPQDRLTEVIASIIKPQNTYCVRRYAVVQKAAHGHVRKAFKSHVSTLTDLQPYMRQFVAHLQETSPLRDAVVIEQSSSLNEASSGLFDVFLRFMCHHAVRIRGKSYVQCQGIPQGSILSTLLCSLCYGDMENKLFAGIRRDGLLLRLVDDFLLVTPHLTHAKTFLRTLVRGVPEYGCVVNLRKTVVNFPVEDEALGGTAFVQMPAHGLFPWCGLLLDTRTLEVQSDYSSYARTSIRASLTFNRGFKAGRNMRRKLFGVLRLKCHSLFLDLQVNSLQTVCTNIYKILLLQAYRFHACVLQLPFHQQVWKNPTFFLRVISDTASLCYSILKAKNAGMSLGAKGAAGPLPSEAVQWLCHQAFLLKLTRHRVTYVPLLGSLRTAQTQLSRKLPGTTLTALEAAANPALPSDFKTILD
Chain of DNA-directed RNA polymerase (Enterobacteria phage T3) (P07659 whole entry): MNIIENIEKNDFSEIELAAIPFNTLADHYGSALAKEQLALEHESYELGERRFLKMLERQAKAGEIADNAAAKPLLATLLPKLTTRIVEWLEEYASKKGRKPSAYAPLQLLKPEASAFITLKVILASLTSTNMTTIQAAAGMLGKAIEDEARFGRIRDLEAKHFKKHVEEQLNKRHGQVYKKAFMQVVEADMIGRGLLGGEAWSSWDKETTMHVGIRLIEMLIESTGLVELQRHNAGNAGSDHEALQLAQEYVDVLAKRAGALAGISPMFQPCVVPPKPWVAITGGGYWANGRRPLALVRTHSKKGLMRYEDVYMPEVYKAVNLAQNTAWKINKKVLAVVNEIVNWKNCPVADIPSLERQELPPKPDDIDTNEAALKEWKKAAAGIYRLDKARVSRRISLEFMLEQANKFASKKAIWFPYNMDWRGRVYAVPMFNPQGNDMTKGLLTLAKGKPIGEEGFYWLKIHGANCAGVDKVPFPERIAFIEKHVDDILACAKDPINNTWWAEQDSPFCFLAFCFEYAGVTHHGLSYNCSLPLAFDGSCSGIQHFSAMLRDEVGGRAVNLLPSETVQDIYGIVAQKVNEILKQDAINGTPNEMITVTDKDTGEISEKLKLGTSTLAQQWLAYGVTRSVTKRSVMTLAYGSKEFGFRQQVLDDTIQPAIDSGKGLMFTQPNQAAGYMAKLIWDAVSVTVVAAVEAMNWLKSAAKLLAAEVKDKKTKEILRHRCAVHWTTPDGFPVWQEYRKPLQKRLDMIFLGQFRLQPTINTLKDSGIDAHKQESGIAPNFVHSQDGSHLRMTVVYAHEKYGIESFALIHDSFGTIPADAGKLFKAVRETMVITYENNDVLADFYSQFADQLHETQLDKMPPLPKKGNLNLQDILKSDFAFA

In experiment [1], `COc1ccc2c(=O)cc(-c3ccc4[nH]c(CCCN(C)C)nc4c3)oc2c1OC` had a half-maximal inhibitory concentration (IC50) of 0.47 µM.

With `O=c1cc(-c2ccc(O)c(O)c2)oc2c(O)cccc12`, in experiment [1], the IC50 is more than 40 µM.

For the compound `O=c1cc(-c2ccc3[nH]cnc3c2)oc2c(O)c(O)ccc12`, in experiment [1], it took 4 µM to reach half-maximal inhibition (IC50).

For the compound `COc1ccc(-c2cc(=O)c3ccc(O)c(O)c3o2)cc1O`, the IC50 in experiment [1] is 11 µM.

Compound `O=c1cc(-c2cccc(O)c2)oc2c(O)c(O)ccc12` gave a 50% inhibitory concentration (IC50) in experiment [1] of 50 µM.

Compound `O=c1cc(-c2ccc(O)c(O)c2)oc2c(O)c(O)c(Cl)cc12` yielded a concentration for half-maximal inhibition (IC50) in experiment [1] of 0.82 µM.

For `COc1ccc2c(=O)cc(-c3ccc(O)c(O)c3)oc2c1OC`, the IC50 in experiment [1] was more than 40 µM.

In experiment [1], `O=C(/C=C/c1ccc(O)c(O)c1)c1ccc(O)c(O)c1` gave a 50% inhibitory concentration (IC50) of 1.7 µM.

As for `O=c1cc(-c2ccc(O)c(O)c2)oc2c(O)c(O)ccc12`, the half-inhibitory concentration (IC50) in experiment [1] came to 0.2 µM. Moreover, in experiment [2], the result was inactive. Further, the inhibition in experiment [3] and in experiment [4] was 50% each time.

`Cc1nc2cc(-c3cc(=O)c4ccc(O)c(O)c4o3)ccc2[nH]1` registered a half-maximal inhibitory concentration (IC50) in experiment [1] of more than 40 µM.

As to `COc1ccc2c(=O)cc(-c3ccc4[nH]c(C)nc4c3)oc2c1OC`, in experiment [1], the midpoint of inhibition, the IC50, lay at 22.1 µM.

`O=C(/C=C/c1ccc(O)c(O)c1)c1ccc(O)c(O)c1O`: in experiment [1], the IC50 came to 6 µM.

`O=c1cc(-c2ccc(O)c(O)c2)oc2ccccc12` displayed a concentration for half-maximal inhibition (IC50) in experiment [1] of more than 40 µM.

`O=c1cc(-c2ccccc2)oc2c(O)c(O)ccc12` [7,8-DIHYDROXYFLAVONE] returned an IC50 in experiment [1] of 36 µM.

`COc1ccc2c(=O)cc(-c3ccc4[nH]c(=O)c(=O)[nH]c4c3)oc2c1OC` displayed a concentration for half-maximal inhibition (IC50) in experiment [1] of more than 40 µM.

For the compound `O=c1cc(-c2ccc(O)c(O)c2)oc2cc(O)ccc12`, the half-maximal inhibitory concentration (IC50) in experiment [1] is more than 40 µM.

`COc1ccc(-c2cc(=O)c3ccc(O)c(O)c3o2)cc1OC` gave an IC50 in experiment [1] of 11.7 µM.

Regarding `O=c1[nH]c2ccc(-c3cc(=O)c4ccc(O)c(O)c4o3)cc2[nH]c1=O`, the IC50 in experiment [1] was more than 40 µM.

Consider `O=c1[nH]c2ccc(-c3cc(=O)c4ccc(O)c(O)c4o3)cc2[nH]1`, for which, in experiment [1], 1.2 µM corresponded to half-maximal inhibition (IC50).

Source of the values: ChEMBL document CHEMBL1149272, “Catecholic flavonoids acting as telomerase inhibitors” (J Med Chem, 2004).
